3 compounds from ChEMBL document CHEMBL1152541, “Staurosporine tethered peptide ligands that target cAMP-dependent protein kinase (PKA): optimization and selectivity profiling” (Bioorg Med Chem, 2009) can be followed below.

The target in test [1] is T1, Serine/threonine-protein kinase Chk1 (Homo sapiens) (UniProt O14757).
T1 sequence (whole entry): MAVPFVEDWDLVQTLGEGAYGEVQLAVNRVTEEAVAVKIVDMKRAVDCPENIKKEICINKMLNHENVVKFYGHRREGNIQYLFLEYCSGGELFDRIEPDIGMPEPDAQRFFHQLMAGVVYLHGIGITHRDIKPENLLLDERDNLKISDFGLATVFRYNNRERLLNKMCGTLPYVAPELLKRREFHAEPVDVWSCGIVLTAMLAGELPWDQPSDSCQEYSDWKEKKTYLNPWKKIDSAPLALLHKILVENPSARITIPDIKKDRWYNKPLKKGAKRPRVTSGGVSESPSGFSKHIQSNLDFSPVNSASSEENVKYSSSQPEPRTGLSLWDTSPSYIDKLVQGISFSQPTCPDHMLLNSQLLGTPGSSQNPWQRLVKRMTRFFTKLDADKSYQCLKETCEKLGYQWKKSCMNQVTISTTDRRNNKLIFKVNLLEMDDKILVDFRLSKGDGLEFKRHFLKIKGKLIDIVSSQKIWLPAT
Nature of the test: Binding affinity to human CHEK1 at 500 nM by cell-based competition binding assay relative to control in presence of DTT. The method, boiled down: (§1)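 Commercial (Ambit) competitive kinase-binding panel of 90 kinases measured the binding profile. Run under reducing conditions of 7.5 mM DTT. Binding is expressed relative to control.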

Test [2] has as its target Cyclin-dependent kinase 16 (Homo sapiens) (UniProt Q00536). Nature of the test: Binding affinity to human PCTK1 at 500 nM by cell-based competition binding assay relative to control in presence of DTT.
Test [3] deals with Tyrosine-protein kinase ABL1 (Homo sapiens), P00519 [E255K]. Nature of the test: Binding affinity to human ABL1 E255K mutant at 500 nM by cell-based competition binding assay relative to control in presence of DTT. The method, boiled down: (§2)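 Kinase binding profiling ran on a commercial (Ambit) competitive binding screen against a panel of 90 kinases. The screen used reducing conditions with 7.5 mM DTT. To withstand the DTT, the bivalent ligand was tested as its amide isostere, with the disulfide replaced. A staurosporine derivative carrying a 3 β-alanine linker was run as the reference compound.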

For test [4], the target named is T2, TGF-beta receptor type-1 (Homo sapiens) (UniProt P36897).
T2 sequence (whole entry): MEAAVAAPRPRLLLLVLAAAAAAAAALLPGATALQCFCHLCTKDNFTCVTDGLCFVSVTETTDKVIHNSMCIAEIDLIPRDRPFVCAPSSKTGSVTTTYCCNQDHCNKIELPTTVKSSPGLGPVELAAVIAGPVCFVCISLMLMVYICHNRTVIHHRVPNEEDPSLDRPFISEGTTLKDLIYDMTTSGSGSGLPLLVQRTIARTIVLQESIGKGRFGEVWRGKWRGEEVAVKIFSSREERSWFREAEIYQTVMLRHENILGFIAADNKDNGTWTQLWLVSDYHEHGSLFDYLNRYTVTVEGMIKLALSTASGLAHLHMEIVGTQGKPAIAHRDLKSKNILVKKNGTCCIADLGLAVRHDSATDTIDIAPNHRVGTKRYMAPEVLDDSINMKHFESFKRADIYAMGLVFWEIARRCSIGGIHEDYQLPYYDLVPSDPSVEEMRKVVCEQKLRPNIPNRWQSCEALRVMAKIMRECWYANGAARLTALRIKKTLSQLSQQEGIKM
Nature of the test: Binding affinity to human TGFBR1 at 500 nM by cell-based competition binding assay relative to control in presence of DTT.

For test [5], the target named is Angiopoietin-1 receptor (Homo sapiens) (UniProt Q02763). Nature of the test: Binding affinity to human TIE2 at 500 nM by cell-based competition binding assay relative to control in presence of DTT.
In test [6] the target is Phosphatidylinositol 4,5-bisphosphate 3-kinase catalytic subunit gamma isoform (Homo sapiens) (UniProt P48736). In words: Binding affinity to human PIK3Cgamma at 200 nM by cell-based competition binding assay relative to control in presence of DTT.
The target of test [7] is Glycogen synthase kinase-3 beta (Homo sapiens) (UniProt P49841). In words: Binding affinity to human GSK3-beta at 200 nM by cell-based competition binding assay relative to control in presence of DTT. The method, boiled down: as §1
Test [8] addresses Serine/threonine-protein kinase pim-1 (Homo sapiens) (UniProt P11309). In words: Binding affinity to human PIM1 at 200 nM by cell-based competition binding assay relative to control in presence of DTT.
In test [9] the target is Serine/threonine-protein kinase 32C (Homo sapiens) (UniProt Q86UX6). In words: Binding affinity to human YANK3 at 200 nM by cell-based competition binding assay relative to control in presence of DTT.
The target of test [10] is RAF proto-oncogene serine/threonine-protein kinase (Homo sapiens) (UniProt P04049). Nature of the test: Binding affinity to human RAF1 at 200 nM by cell-based competition binding assay relative to control in presence of DTT.
Test [11] deals with Serine/threonine-protein kinase PAK 4 (Homo sapiens) (UniProt O96013). In words: Binding affinity to human PAK4 at 200 nM by cell-based competition binding assay relative to control in presence of DTT.
Test [12] concerns the target cAMP-dependent protein kinase catalytic subunit alpha (Homo sapiens) (UniProt P17612). In words: Binding affinity to human PKACalpha at 200 nM by cell-based competition binding assay relative to control in presence of DTT.
The target of test [13] is Phosphatidylinositol 4,5-bisphosphate 3-kinase catalytic subunit alpha isoform (Homo sapiens) (UniProt P42336). Nature of the test: Binding affinity to human PIK3Calpha at 50 nM by cell-based competition binding assay relative to control in presence of DTT.
The target of test [14] is Mitogen-activated protein kinase kinase kinase 9 (Homo sapiens) (UniProt P80192). In words: Binding affinity to human MLK1 at 50 nM by cell-based competition binding assay relative to control in presence of DTT.
Test [15] concerns the target RAF proto-oncogene serine/threonine-protein kinase (Homo sapiens) (UniProt P04049). Nature of the test: Binding affinity to human RAF1 at 50 nM by cell-based competition binding assay relative to control in presence of DTT.
Test [16] deals with Cyclin-dependent kinase 2 (Homo sapiens) (UniProt P24941). Nature of the test: Binding affinity to human CDK2 at 50 nM by cell-based competition binding assay relative to control in presence of DTT. The method, boiled down:
as §2

Test [17] addresses Ephrin type-A receptor 2 (Homo sapiens) (UniProt P29317). In words: Binding affinity to human EPHA2 at 50 nM by cell-based competition binding assay relative to control in presence of DTT. The method, boiled down:
as §1

Test [18] deals with Mitogen-activated protein kinase 3 (Homo sapiens) (UniProt P27361). In words: Binding affinity to human ERK1 at 50 nM by cell-based competition binding assay relative to control in presence of DTT. The method, boiled down:
as §1

Test [19] addresses Atypical kinase COQ8A, mitochondrial (Homo sapiens) (UniProt Q8NI60). Nature of the test: Binding affinity to human ADCK3 at 50 nM by cell-based competition binding assay relative to control in presence of DTT. Put shortly:
as §2

*1 amine or outer side, *2 acyl side, *3 side chain or, on linkers, in order; H or OH if unused. Where a SMILES comes first, the peptide text is derived from it. Bridges are numbered along the chain shown (N, C = ends). [ ]: non-standard residue; d: D form. The star is where a group is joined. Staurosporine = CO[C@@H]1[C@H](N(C)*)C[C@H]2O[C@]1(C)n1c3ccccc3c3c4c(c5c6ccccc6n2c5c31)C(=O)NC4; Suc = O=C(CCC(=O)[*:2])[*:1]; Dap = NC[C@H](N)C(=O)O; βAla = NCCC(=O)O

Regarding `CO[C@@H]1[C@H](N(C)C(=O)CCC(=O)NCCC(=O)NCCC(=O)NCCC(N)=O)C[C@H]2O[C@]1(C)n1c3ccccc3c3c4c(c5c6ccccc6n2c5c31)C(=O)NC4`, the Activity in [1] is 54%; in test [2] it was 75%; in test [3], 92%; in test [4] it was 75%; in [5] it was 38%.
For the compound `CO[C@@H]1[C@H](N(C)C(=O)CCC(=O)NCCC(=O)NCCC(=O)NCCC(=O)NCCC(=O)NCCC(=O)NCCC(=O)NCCC(=O)N[C@H]2CSSC[C@@H](C(=O)NCC(N)=O)NC(=O)CNC(=O)[C@H](Cc3ccccc3)NC(=O)[C@H](C(C)C)NC(=O)[C@H](CCCNC(=N)N)NC(=O)[C@H](Cc3ccccc3)NC(=O)[C@H](C(C)C)NC2=O)C[C@H]2O[C@]1(C)n1c3ccccc3c3c4c(c5c6ccccc6n2c5c31)C(=O)NC4` ({Staurosporine-Suc-βAla-βAla-βAla-βAla-βAla-βAla-βAla}-CVFRVFGCG-NH2; disulfide 1-8), the Activity stood at 100% in [6]; 100% in test [7]; 53% in test [8]; 100% in test [9]; 89% in [10]; 40% in [11]. The Activity in test [12] worked out at 19%.
As for `CO[C@@H]1[C@H](N(C)C(=O)CCC(=O)NCCC(=O)NCCC(=O)NCCC(=O)NCCC(=O)NCCC(=O)NCCC(=O)NCCC(=O)N[C@H]2CNC(=O)C[C@@H](C(N)=O)NC(=O)CNC(=O)[C@H](Cc3ccccc3)NC(=O)[C@H](C(C)C)NC(=O)[C@H](CCCNC(=N)N)NC(=O)[C@H](Cc3ccccc3)NC(=O)[C@H](C(C)C)NC2=O)C[C@H]2O[C@]1(C)n1c3ccccc3c3c4c(c5c6ccccc6n2c5c31)C(=O)NC4` ({Staurosporine-Suc-βAla-βAla-βAla-βAla-βAla-βAla-βAla}-[Dap]VFRVFGD-NH2; lactam 1-8), the Activity in [13] came out at 100%; in [14], 5.5%; in test [15], 100%; in test [16], 100%; in test [17] it was 99%; in [18] it was 100%. Also, in test [19], the Activity worked out at 91%.
